Source: ChEMBL document CHEMBL1146028, “Dibasic non-imidazole histamine H3 receptor antagonists with a rigid biphenyl scaffold” (Bioorg Med Chem Lett, 2006)
Activity calls are given as the source filed them. The calls are words filed in the database; no cut-off is given here.

What was measured:
[1] = biological target: T1, Histamine H3 receptor (Homo sapiens, UniProt Q9Y5N1); assay: Displacement of [3H]RAMHA from human histamine H3 receptor transfected in SK-N-MC cells; format: cell-based
Method in brief: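 Membranes from SK-N-MC cells stably expressing human H3 receptor, incubated 60 min at room temperature with 0.5 nM [3H](R)-α-methylhistamine in 50 mM Tris–HCl/5 mM EDTA, pH 7.4; compounds 0.01 nM–10 µM. Filtration, two ice-cold washes, scintillation counting. Non-specific binding: 10 µM histamine. IC50 estimated from displacement curves.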

[2] = biological target: Histamine H3 receptor (Rattus norvegicus, UniProt Q9QYN8); assay: Displacement of [3H]RAMHA from histamine H3 receptor in rat brain membranes; format: cell membranes
Sequence of Histamine H3 receptor (Rattus norvegicus, UniProt Q9QYN8) (Q9QYN8 whole entry): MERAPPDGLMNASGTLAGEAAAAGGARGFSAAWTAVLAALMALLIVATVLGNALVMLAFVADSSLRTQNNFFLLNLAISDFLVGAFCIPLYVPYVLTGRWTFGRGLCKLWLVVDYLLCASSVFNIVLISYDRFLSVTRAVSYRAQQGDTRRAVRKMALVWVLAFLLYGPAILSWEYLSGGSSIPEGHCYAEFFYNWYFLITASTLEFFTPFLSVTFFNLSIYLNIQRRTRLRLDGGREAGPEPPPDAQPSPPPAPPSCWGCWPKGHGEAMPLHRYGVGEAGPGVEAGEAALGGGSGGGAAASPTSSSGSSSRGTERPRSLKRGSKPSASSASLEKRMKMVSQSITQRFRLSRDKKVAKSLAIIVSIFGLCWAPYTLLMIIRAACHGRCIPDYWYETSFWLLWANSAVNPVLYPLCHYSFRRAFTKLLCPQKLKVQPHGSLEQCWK
Method in brief: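 Rat cerebral cortex membranes incubated 60 min at room temperature with 0.5 nM [3H](R)-α-methylhistamine in 50 mM Tris–HCl/0.5 mM EDTA/50 mM NaCl, pH 7.4; compounds 0.01 nM–10 µM. Rapid filtration, two ice-cold buffer washes, scintillation counting. Non-specific binding: 10 µM thioperamide. IC50 from displacement curves; mean of three experiments.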

[3] = biological target: Histamine H1 receptor (Cavia porcellus) (UniProt P31389); assay: Activity at histamine H1 receptor in isolated guinea pig ileum up to 10 uM; format: functional, tissue-based
Sequence of Histamine H1 receptor (Cavia porcellus) (P31389 whole entry): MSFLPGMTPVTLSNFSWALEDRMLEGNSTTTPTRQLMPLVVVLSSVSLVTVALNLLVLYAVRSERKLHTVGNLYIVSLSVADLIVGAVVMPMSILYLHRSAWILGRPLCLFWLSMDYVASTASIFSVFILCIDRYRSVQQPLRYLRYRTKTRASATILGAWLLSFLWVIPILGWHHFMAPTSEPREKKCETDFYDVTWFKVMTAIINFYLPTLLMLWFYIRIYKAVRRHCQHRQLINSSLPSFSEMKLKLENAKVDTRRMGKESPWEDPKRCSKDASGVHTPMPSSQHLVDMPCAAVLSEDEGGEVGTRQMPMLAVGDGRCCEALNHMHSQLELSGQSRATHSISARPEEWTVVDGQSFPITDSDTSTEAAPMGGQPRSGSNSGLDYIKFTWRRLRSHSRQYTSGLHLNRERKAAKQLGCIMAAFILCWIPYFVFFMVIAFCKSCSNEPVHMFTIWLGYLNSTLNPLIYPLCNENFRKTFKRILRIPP

[4] = biological target: Histamine H2 receptor (Cavia porcellus) (UniProt P47747); assay: Activity at histamine H2 receptor in isolated guinea pig atrium up to 10 uM; format: functional, tissue-based; conditions: Cardiac atrium
Sequence of Histamine H2 receptor (Cavia porcellus) (P47747 whole entry): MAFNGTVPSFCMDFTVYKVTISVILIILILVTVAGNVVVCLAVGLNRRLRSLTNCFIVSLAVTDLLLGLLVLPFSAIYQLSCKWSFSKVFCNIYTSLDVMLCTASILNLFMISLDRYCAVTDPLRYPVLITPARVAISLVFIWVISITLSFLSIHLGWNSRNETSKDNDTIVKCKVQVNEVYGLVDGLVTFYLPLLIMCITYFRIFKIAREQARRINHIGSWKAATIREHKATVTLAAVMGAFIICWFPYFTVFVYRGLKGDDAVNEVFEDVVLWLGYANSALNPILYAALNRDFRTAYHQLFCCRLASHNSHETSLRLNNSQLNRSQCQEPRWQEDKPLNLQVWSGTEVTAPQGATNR

[5] = biological target: Histamine H3 receptor (Cavia porcellus) (UniProt Q9JI35); assay: Activity at histamine H3 receptor assessed as RAMHA-induced inhibition of electrically-stimulated guinea pig isolated ileum; format: functional, tissue-based; conditions: filed as antagonist
Sequence of Histamine H3 receptor (Cavia porcellus) (Q9JI35 whole entry): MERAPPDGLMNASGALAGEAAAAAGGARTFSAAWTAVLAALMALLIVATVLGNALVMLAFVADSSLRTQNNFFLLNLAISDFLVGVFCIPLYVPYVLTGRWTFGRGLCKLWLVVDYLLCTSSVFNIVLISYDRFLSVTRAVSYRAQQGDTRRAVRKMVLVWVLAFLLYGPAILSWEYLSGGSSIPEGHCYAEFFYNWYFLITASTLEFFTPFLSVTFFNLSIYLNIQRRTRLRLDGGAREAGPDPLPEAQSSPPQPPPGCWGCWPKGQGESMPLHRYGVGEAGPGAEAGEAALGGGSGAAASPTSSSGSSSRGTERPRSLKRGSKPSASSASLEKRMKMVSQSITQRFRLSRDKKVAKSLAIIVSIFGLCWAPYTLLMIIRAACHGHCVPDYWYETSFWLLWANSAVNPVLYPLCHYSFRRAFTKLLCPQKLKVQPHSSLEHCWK

[6] = biological target: T1, Histamine H3 receptor; assay: Antagonist activity against histamine H3 receptor assessed as beta galactosidase reporter gene transactivation in SK-N-MC cells; format: functional, cell-based
Method in brief: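 SK-N-MC cells expressing human H3 receptor; compounds (0.1 nM–10 µM) added to media, 5 min later forskolin (5 µM) and cumulative (R)-α-methylhistamine (0.1 nM–1 µM). After 6 h at 37 °C, cells lysed (0.5% Triton, 40 mM β-mercaptoethanol); read-out by absorbance 570 nm after overnight incubation at 20 °C.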

[7] = biological target: T2, Acetylcholinesterase (Rattus norvegicus) (UniProt P37136); assay: Inhibition of AChE in rat brain at 10 uM; format: tissue-based
T2 sequence (whole entry): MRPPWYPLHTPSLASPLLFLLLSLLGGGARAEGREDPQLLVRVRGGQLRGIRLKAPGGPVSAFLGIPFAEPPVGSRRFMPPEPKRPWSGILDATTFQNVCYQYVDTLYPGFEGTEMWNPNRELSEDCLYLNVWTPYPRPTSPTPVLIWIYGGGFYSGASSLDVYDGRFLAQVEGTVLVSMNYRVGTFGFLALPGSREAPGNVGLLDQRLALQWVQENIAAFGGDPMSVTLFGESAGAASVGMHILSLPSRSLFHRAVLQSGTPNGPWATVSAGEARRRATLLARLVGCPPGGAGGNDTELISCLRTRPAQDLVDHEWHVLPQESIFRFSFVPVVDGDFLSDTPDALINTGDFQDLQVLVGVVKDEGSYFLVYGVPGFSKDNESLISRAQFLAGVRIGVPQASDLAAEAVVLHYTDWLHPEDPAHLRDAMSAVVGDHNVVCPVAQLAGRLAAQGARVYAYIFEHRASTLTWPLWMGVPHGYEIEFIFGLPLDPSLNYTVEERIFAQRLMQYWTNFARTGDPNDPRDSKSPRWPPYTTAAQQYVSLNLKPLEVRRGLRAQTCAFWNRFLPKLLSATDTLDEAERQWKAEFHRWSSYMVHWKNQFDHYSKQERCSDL

T1 sequence (Q9Y5N1 whole entry): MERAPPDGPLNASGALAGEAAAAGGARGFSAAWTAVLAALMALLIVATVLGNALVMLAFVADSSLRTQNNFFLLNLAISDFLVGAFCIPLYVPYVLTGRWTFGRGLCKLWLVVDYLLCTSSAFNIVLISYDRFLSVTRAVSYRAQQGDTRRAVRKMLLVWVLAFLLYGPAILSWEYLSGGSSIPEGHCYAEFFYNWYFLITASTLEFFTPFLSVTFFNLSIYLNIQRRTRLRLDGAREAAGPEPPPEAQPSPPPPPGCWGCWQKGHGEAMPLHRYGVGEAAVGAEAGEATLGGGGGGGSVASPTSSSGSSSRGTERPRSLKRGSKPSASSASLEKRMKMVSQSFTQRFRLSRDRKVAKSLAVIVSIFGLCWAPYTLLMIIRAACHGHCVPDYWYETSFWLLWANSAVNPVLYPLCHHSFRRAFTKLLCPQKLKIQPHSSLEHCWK

O=C1CCCCN1Cc1ccc(-c2ccc(CN3CCCCC3)cc2)cc1
Ki [1]: 0.0468 µM
Ki [2]: 0.115 µM
Activity [3]: inactive
Activity [4]: inactive
Activity [5]: Antagonist

CN(Cc1ccc(-c2ccc(CN(C)C3CCCCC3)cc2)cc1)C1CCCCC1
Ki [1]: 0.0372 µM
Ki [2]: 0.214 µM
Activity [3]: inactive
Activity [4]: inactive
Activity [5]: Antagonist

c1cc(-c2ccc(CNC3CCCCC3)cc2)ccc1CNC1CCCCC1
Ki [1]: 0.562 µM
Ki [2]: 2.09 µM
Activity [3]: inactive
Activity [4]: inactive
Activity [5]: Antagonist

CC(=O)N1CCN(Cc2ccc(-c3ccc(CN4CCN(C(C)=O)CC4)cc3)cc2)CC1
Ki [1]: 1.41 µM
Ki [2]: 3.89 µM
Activity [3]: inactive
Activity [4]: inactive
Activity [5]: Antagonist

c1cc(CN2CCCCC2)ccc1CN1CCCCC1
Ki [1]: 1.23 µM
Ki [2]: 4.07 µM
Activity [3]: inactive
Activity [4]: inactive
Activity [5]: Antagonist

c1cc(-c2ccc(CN3CCCCC3)cc2)ccc1CN1CCCCC1
Ki [1]: 0.000339 µM
Ki [2]: 0.0012 µM
Activity [3]: inactive
Activity [4]: inactive
Activity [5]: Antagonist
pKb [6]: 8.77

CC1CC(C)CN(Cc2ccc(-c3ccc(CN4CC(C)CC(C)C4)cc3)cc2)C1 (stereo not drawn)
Ki [1]: 0.398 µM
Ki [2]: 0.676 µM
Activity [3]: inactive
Activity [4]: inactive
Activity [5]: Antagonist

c1cc(-c2ccc(CCN3CCCCC3)cc2)ccc1CCN1CCCCC1
Ki [1]: 0.00117 µM
Ki [2]: 0.00398 µM
Activity [3]: inactive
Activity [4]: inactive
Activity [5]: Antagonist

c1cc(-c2ccc(CN3CCCCC3)cc2)ccc1CNC1CCCCC1
Ki [1]: 0.0017 µM
Ki [2]: 0.00912 µM
Activity [3]: inactive
Activity [4]: inactive
Activity [5]: Antagonist
inhibition [7]: 50%

CC1CCN(Cc2ccc(-c3ccc(CN4CCC(C)CC4)cc3)cc2)CC1
Ki [1]: 0.00617 µM
Ki [2]: 0.0151 µM
Activity [3]: inactive
Activity [4]: inactive
Activity [5]: Antagonist
inhibition [7]: 50%

CN(C)Cc1ccc(-c2ccc(CN(C)C)cc2)cc1
Ki [1]: 0.00186 µM
Ki [2]: 0.00661 µM
Activity [3]: inactive
Activity [4]: inactive
Activity [5]: Antagonist

CCCCCNCc1ccc(-c2ccc(CNCCCCC)cc2)cc1
Ki [1]: 0.759 µM
Ki [2]: 3.31 µM
Activity [3]: inactive
Activity [4]: inactive
Activity [5]: Antagonist

NCc1ccc(-c2ccc(CN)cc2)cc1
Ki [1]: 4.47 µM
Ki [2]: 8.71 µM
Activity [3]: inactive
Activity [4]: inactive
Activity [5]: Antagonist

CC(=O)N1CCN(Cc2ccc(-c3ccc(CN4CCCCC4)cc3)cc2)CC1
Ki [1]: 0.00631 µM
Ki [2]: 0.0468 µM
Activity [3]: inactive
Activity [4]: inactive
Activity [5]: Antagonist

c1cc(-c2ccc(CN3CCOCC3)cc2)ccc1CN1CCOCC1
Ki [1]: 0.0123 µM
Ki [2]: 0.0813 µM
Activity [3]: inactive
Activity [4]: inactive
Activity [5]: Antagonist
